Bioassay records from PubChem BioAssay.
Shown are actives, neighbours in structure and some others; about 2% of the full set was active somewhere.
SR-BI uptake up: activators of SR-BI mediated HDL lipid uptake; CHO ldlA[mSR-BI] cells, DiI-HDL uptake fluorescence, 3 h; 100 = double the neutral-control signal; activation, % at 12.5 µM; 320,000 tested, 0.096% active; AID 504775;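 active = mean replicate activation of at least 60% and every replicate at or above 60%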
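System: CHO ldlA[mSR-BI] cells / Medium: HEPES-buffered (25 mM, pH 7.4) F12 plus 0.5% BSA / Probe or stimulus: labelled HDL, 10 µg/mL / Doses: single compound concentration, delivered by pin transfer / Schedule: 3 h, 37 °C / Measured by: DiI fluorescence, bottom read / Measure: cell-associated DiI fluorescence as measure of HDL uptake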
dFosB act: enhances mouse delta FosB homodimer DNA binding. P13346. purified delta FosB, TAMRA-CDK5 oligo fluorescence polarization; percent of positive-control signal above neutral wells. activation, % at 25 µM. 340,000 tested, 0.99% active. AID 493131;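 active = mean activation above about 17%, with every replicate also reaching it, limit read from the data, passing the limit was not always enough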
CDK5 inh: inhibitors of human CDK5/p35 kinase | AID 488839 | 330,000 tested, 0.01% active | Recombinant CDK5/p35, ADP-Glo luminescence, 60 min | Q00535+Q15078 | inhibition, % at 10 µM;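 active = highest replicate inhibition of at least 50% and at least 75% of replicates reaching 50%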
Target sequence (Q00535 whole entry, looked up): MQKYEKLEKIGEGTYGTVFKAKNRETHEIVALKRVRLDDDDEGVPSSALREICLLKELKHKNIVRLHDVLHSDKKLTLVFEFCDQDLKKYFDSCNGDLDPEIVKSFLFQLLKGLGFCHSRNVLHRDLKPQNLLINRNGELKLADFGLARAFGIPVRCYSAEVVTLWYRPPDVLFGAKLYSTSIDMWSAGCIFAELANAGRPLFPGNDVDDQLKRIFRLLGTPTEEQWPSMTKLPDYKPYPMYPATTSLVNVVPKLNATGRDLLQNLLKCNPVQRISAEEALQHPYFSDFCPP
Target sequence (Q15078 whole entry, looked up): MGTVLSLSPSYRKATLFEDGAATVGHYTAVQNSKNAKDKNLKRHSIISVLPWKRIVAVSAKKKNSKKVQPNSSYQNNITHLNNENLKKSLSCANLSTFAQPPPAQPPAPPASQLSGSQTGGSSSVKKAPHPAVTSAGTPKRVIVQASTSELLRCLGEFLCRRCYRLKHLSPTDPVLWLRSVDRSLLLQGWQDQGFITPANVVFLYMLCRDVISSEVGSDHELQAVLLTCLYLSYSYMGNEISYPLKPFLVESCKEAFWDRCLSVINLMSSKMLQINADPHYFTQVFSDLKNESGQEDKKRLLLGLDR
SR-BI HDL uptake: mouse SR-BI HDL lipid transfer inhibition; Q61009; ldlA[mSR-BI] CHO cells, DiI-HDL uptake fluorescence, 3 h; 320,000 tested, 0.96% active; inhibition, % at 12.5 µM;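 active = mean replicate inhibition of at least 70% and a set share of replicates each scoring 70 or more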
Numbers stand for hits; 0 = inactive; - = no result shown.

SMILES	SR-BI uptake up	dFosB act	CDK5 inh	SR-BI HDL uptake
CN(CC(=O)Nc1ccc(Cl)cc1)S(=O)(=O)c1ccc2c(c1)n(C)c(=O)c(=O)n2C	0	0	0	0
Cc1ccc(C(=O)N2CCN(C34CC5CC(CC(C5)C3)C4)CC2)o1	0	0	0	0
CCN1C(=O)/C(=C2/C=CC=CN2C)SC1=S	-	0	0	-
CCc1ccc(NC(=O)CC2C(=O)N(c3cccc(OC)c3)C(=O)N2CCOC)cc1 (stereo not drawn)	310	0	0	0
CCCCn1nc(NC(=O)c2cccs2)c2cc3cc(OC)ccc3nc21	0	0	0	82
COc1ccccc1NC(=O)NNC(=O)CCN1CCOCC1	0	0	0	0
Cc1cc(OCc2cc(C(=O)NCCN3CCCCC3CO)no2)cc(C)c1Cl (stereo not drawn)	0	0	0	0
CN(C(=O)COC(=O)c1ccccc1Nc1ccccc1)c1c(N)n(Cc2ccccc2)c(=O)[nH]c1=O	0	0	0	72
COc1ccc2nc(NC(=O)c3cc(C)oc3C)sc2c1	0	0	0	83
C/C(=N\NC(=O)c1ccc(CN2CCOCC2)cc1)c1ccc([N+](=O)[O-])cc1	0	0	0	71
COc1ccccc1C(=O)NCC(=O)NCC1(N2CCCCC2)CCCCC1	0	0	0	0
CCC(C)C(=O)Nc1nc(C)c(-c2csc(Nc3cc(OC)ccc3OC)n2)s1 (stereo not drawn)	0	0	0	80.1
COc1ccc2[nH]c(C(=O)N/N=C/c3ccc(O)cc3O)cc2c1	0	0	0	98.8
COc1ccc(Cl)cc1Nc1nc(-c2sc(NC(=O)C(C)(C)C)nc2C)cs1	0	0	0	0
NC(=S)N=Nc1c(O)n(C2OC(=O)c3ccccc32)c2ccccc12 (stereo not drawn)	0	26.2	0	0
COc1ccc(N2CCN(C(=O)c3ccccc3NS(=O)(=O)c3ccc(C)cc3)CC2)cc1	0	0	0	0
CCOc1ccc(CCNC(=O)CN2CCN(Cc3ccccc3C)C2=O)cc1OCC	0	0	0	79.2
Cc1cccc(NC(=O)c2nc[nH]c2C(=O)NCC(=O)OC(C)(C)C)c1	0	0	0	0
O=C(NC(=S)NNC(=O)c1ccccc1O)c1cccs1	0	0	0	114
CC(C)OC(=O)CC1C(=O)NCCN1C(=O)COc1ccc(C(C)(C)C)cc1 (stereo not drawn)	0	0	0	0
COc1ccc(OC)c(Nc2nc(-c3sc(NC(=O)CC(C)C)nc3C)cs2)c1	0	0	0	76.3
COc1ccc(C)cc1NC(=O)Cn1c(=O)oc2ccccc21	0	18.8	0	0
Cc1nc(N2CCOCC2)nc(N2CCN(c3ccccc3)CC2)c1[N+](=O)[O-]	0	0	0	78.4
Cc1nc(N2CCC(C)CC2)c2c(C)c(C(=O)Nc3ccc(C)c(F)c3)sc2n1	0	0	0	87
O=C(NNC(=O)C1CCN(S(=O)(=O)c2ccccc2)CC1)c1ccccc1O	0	0	0	83.1
SMILES	SR-BI uptake up	dFosB act	CDK5 inh	SR-BI HDL uptake
Cc1ccc(-c2cc(C(=O)N/N=C\c3cnn(C)c3C)c3ccccc3n2)cc1C	0	0	0	96
CCN1C(=O)/C(=C/C=C2\C=CN(CC)c3ccccc32)SC1=S	0	0	0	140
O=C(Nc1ccc(S(=O)(=O)Nc2nccs2)cc1)c1ccc(F)cc1	-	0	0	-
Cc1ccc(/C=N/Nc2cc(C)nc(N3CCOCC3)n2)cc1	0	0	0	0
Cc1c(C(=O)Nc2ccc(S(=O)(=O)Nc3ncccn3)cc2)oc2ccc(F)cc12	0	0	0	0
COc1cccc(CNC(=O)CCn2c(=O)c3cccn3c3cccnc32)c1	0	0	0	0
C#CCOCCOCCOCCNc1nc(N2CCN(C(=O)[C@H](CCCCN)n3cc([C@@H](N)C(C)CC)nn3)CC2)nc(N2CCN(C(=O)[C@H](Cc3cc4ccccc4[nH]3)n3cc([C@@H](N)CC(C)C)nn3)CC2)n1 (stereo partly drawn)	0	34	0	0
CC(C)CNC(=O)c1cc2nc3c(c(C(F)(F)F)n2n1)CCc1ccccc1-3	0	0	0	78.2
Cc1nn(-c2nccs2)c2c1C(=O)CC(C)(C)C2Br (stereo not drawn)	0	0	56	0
COC(=O)c1ccc(Nc2c([N+](=O)[O-])c(=O)oc3ccccc23)cc1	0	0	0	0
Cc1[nH]c2ccccc2c1/C=N/Nc1ccc([N+](=O)[O-])cc1S(=O)(=O)Nc1ccc(Cl)cc1	0	0	0	83
COc1ccc(C(=O)N2CCCC(Nc3ccc(C(C)C)cc3)C2)c(OC)n1 (stereo not drawn)	0	0	0	0
Cc1cc(=O)oc2c(C)c(OCC(=O)N3CCN(C(=O)C4COc5ccccc5O4)CC3)ccc12 (stereo not drawn)	0	0	0	84.9
CCOc1ccccc1N1CCN(C2=C(NS(=O)(=O)c3cccs3)C(=O)c3ccccc3C2=O)CC1	0	0	0	81.3
COc1cccc(/C=N/NC(=O)c2ccc3nc[nH]c3c2)c1O	0	0	0	0
CCN(CC)CCN(C(=O)c1ccc(C(=O)c2ccccc2)cc1)c1nc2cc3c(cc2s1)OCO3	0	48	0	0
O=c1cc(-c2ccc(OCc3ccccc3)cc2)oc2cc(OCc3ccccc3)cc(OCc3ccccc3)c12	0	0	0	0
N=c1n(CC(=O)c2ccc(Br)s2)c2ccccc2n1Cc1ccccc1	0	25.4	0	0
O=C(Cc1c(Sc2ccccc2)c2ccccc2n1Cc1ccccc1)NCCO	0	0	0	0
O=C(Nc1cc(Sc2ccccn2)cc([N+](=O)[O-])c1)c1ccc([N+](=O)[O-])cc1	0	0	0	90
O=C(NCC1CCCC(CNC(=O)Nc2ccc(Cl)cn2)C1)Nc1ccc(Cl)cn1 (stereo not drawn)	-	0	0	-
CN(C)CCCN(C(=O)c1ccc(C(=O)c2ccccc2)cc1)c1nc2cc3c(cc2s1)OCO3	0	25	0	0
Cc1cccc(NC(=S)N/N=C/c2cccc([N+](=O)[O-])c2)c1	0	0	0	0
CC(C)(C)c1cc(CCC(=O)NNC(=S)NC(=O)c2ccccc2)cc(C(C)(C)C)c1O	0	0	0	71
CN(C)S(=O)(=O)c1ccc(Cl)c(NC(=O)CN2C(=O)NC3(CCc4ccccc43)C2=O)c1 (stereo not drawn)	0	0	0	0
SMILES	SR-BI uptake up	dFosB act	CDK5 inh	SR-BI HDL uptake
Cc1nc(N2CCCCC2)c2c(C)c(C(=O)Nc3ccc4c(c3)OCCO4)sc2n1	0	0	0	77
COc1cc(C(=O)OCC(=O)N2CC(C)OC(C)C2)cc(OC)c1OC (stereo not drawn)	0	0	0	0
O=C(COC(=O)c1cc(S(=O)(=O)N2CCCCC2)ccc1N1CCOCC1)c1ccccc1	0	0	0	0
CCOc1ccc(-n2cnc3sc(C)c(C)c3c2=O)cc1	0	0	0	71
CC(=O)Nc1ccc(NC(=O)COC(=O)/C=C/c2ccc3c(c2)OCO3)cc1	0	0	0	0
COCCN(C(=O)COC(=O)CCc1ccccc1OC)c1c(N)n(Cc2ccccc2)c(=O)[nH]c1=O	0	0	0	0
O=C(NN=C(Cc1ccccc1)Cc1ccccc1)c1ccccc1O	298.5	0	0	0
CCOc1ccc(NC(=O)CN2CCN(CC(=O)Nc3ccc(C(N)=O)cc3)CC2)cc1	0	0	0	0
